The record followed here is ChEMBL document CHEMBL2146419, “Effects of polyphenol compounds on influenza A virus replication and definition of their mechanism of action” (Bioorg Med Chem, 2012).

Activity calls are given as the source filed them. The rule behind the calls is not given here.

Series [1] deals with Influenza A virus. Briefly: Antiviral activity against Influenza virus A/Puerto Rico/8/34 H1N1 infected in dog MDCK cells assessed as reduction in nucleoprotein expression at 10 ug/mL after 24 hrs by immunoblotting analysis relative to control. In kind it is functional, organism-based. Conditions: A/Puerto Rico/8/1934(H1N1). In short, it runs like this: (§1)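 PR8-infected MDCK cells, untreated or treated, were lysed at 24 h. Homogenates were run on 12% gels under reducing conditions, blotted to nitrocellulose and probed with goat polyclonal anti-influenza antibodies. Densitometry was expressed as the ratio of each viral protein to actin, relative to untreated infected cells.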

In series [2] the test system is Influenza A virus. Nature of the series: Antiviral activity against Influenza virus A/Puerto Rico/8/34 H1N1 infected in dog MDCK cells at 10 ug/mL incubated for 4 hrs post-infection followed by compound washout measured after 24 hrs by hemagglutininating unit assay. In kind it is functional, organism-based. As to conditions: A/Puerto Rico/8/1934(H1N1). In short, it runs like this: (§2)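 Compound added to PR8-infected MDCK cells immediately after virus challenge, then removed at 2, 4, 6, 8 or 24 h p.i. Supernatant virus yield was measured by HAU at 24 h p.i. and expressed as a percentage of DMSO-treated control infected cells. Means of two experiments, each in duplicate.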

Series [3] deals with Influenza A virus. Nature of the series: Antiviral activity against Influenza virus A/Puerto Rico/8/34 H1N1 infected in dog MDCK cells incubated for 1 hr prior to infection by hemagglutininating unit assay. It is filed as functional, organism-based. Conditions: A/Puerto Rico/8/1934(H1N1). In short, it runs like this: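 Timing variants, each read by HAU of virus yield from MDCK cells: PR8 stock preincubated 1 h with compound before infection; compound present only during the 1 h adsorption; or cells pretreated overnight with washout just before viral challenge.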

Series [4] has as its target Protein kinase C (PKC) (Homo sapiens) (UniProt O94806+P41743+P17252+P05129+Q05655+P05771+Q05513+Q02156+P24723+Q15139+Q04759). Nature of the series: Inhibition of PKC-mediated ERK1 phosphorylation in human NCI-H292 cells infected with Influenza virus A/Puerto Rico/8/34 H1N1 measured at 6 hrs post-infection by immunoblotting analysis. In kind it is cell-based. In short, it runs like this:
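NCI-H292 cells, mock- or PR8-infected at 1 M.O.I., were treated and lysed 6 h p.i. Lysates were run on 10% SDS–PAGE and blotted with rabbit anti-phospho-PKD, -ERK1/2, -p38MAPK or -JNK antibodies. Membranes were then stripped and reprobed for the corresponding total proteins.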
A general note: A western blot detects proteins with antibodies after separation by electrophoresis.

Series [5] concerns Influenza A virus. Briefly: Antiviral activity against Influenza virus A/Puerto Rico/8/34 H1N1 infected in dog MDCK cells assessed as reduction in matrix protein 1 expression at 10 ug/mL after 24 hrs by immunoblotting analysis relative to control. It is filed as functional, organism-based. Conditions: A/Puerto Rico/8/1934(H1N1). In short, it runs like this:
as §1

Series [6] has as its system Influenza A virus. Briefly: Antiviral activity against Influenza virus A/Puerto Rico/8/34 H1N1 infected in dog MDCK cells assessed as reduction in neuraminidase expression at 10 ug/mL after 24 hrs by immunoblotting analysis relative to control. In kind it is functional, A/Puerto Rico/8/1934(H1N1). Also noted: scale not given: the % may be the effect or the level left. The procedure, abridged:
as §1

Series [7] concerns Influenza A virus. Briefly: Antiviral activity against Influenza virus A/Puerto Rico/8/34 H1N1 infected in dog MDCK cells at 10 ug/mL incubated for 6 hrs post-infection followed by compound washout measured after 24 hrs by hemagglutininating unit assay relative to control. In kind it is functional, A/Puerto Rico/8/1934(H1N1). In short, it runs like this: as §2
The subject of series [8] is MDCK. Nature of the series: Cytotoxicity against dog MDCK cells assessed as morphological alterations at 20 to 40 ug/mL incubated for 24 hrs followed by compound wash out measured after 24 hrs by microscopic analysis. It is filed as cell-based, Canis lupus familiaris. The procedure, abridged: (§3)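 Confluent MDCK monolayers plated at 2×10^5/ml were treated after 24 h with compound at 5–40 μg/ml and incubated a further 24 h. Assessed by microscopic examination of morphology, Trypan blue exclusion for viability, and cell counts for multiplication rate.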

Series [9] relates to Influenza A virus. Briefly: Antiviral activity against Influenza virus A/Puerto Rico/8/34 H1N1 infected in dog MDCK cells assessed as reduction in hemagglutininin expression at 10 ug/mL after 24 hrs by immunoblotting analysis relative to control. In kind it is functional, organism-based. Conditions: A/Puerto Rico/8/1934(H1N1). The procedure, abridged:
as §1

In series [10] the test system is MDCK. Nature of the series: Inhibition of PKC/p38MAPK-mediated nuclear-cytoplasmic viral nucleoprotein export in dog MDCK cells infected with Influenza virus A/Puerto Rico/8/34 H1N1 measured at 8 hrs post-infection by inmmunofluorescence. In kind it is cell-based. As to conditions: Canis lupus familiaris. In short, it runs like this:
(§4)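 MDCK cells were infected with PR8 at 1 M.O.I. for single-cycle replication. At 8 h p.i. cells were fixed, permeabilized and stained with DAPI, then with anti-NP primary and FITC-conjugated secondary antibody. NP localization was assessed by fluorescence microscopy.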

In series [11] the test system is MDCK. Nature of the series: Inhibition of PKC/p38MAPK-mediated nuclear-cytoplasmic viral ribonucleoprotein export in dog MDCK cells infected with Influenza virus A/Puerto Rico/8/34 H1N1 measured at 8 hrs post-infection by inmmunofluorescence. In kind it is cell-based. As to conditions: Canis lupus familiaris. The procedure, abridged: as §4
Series [12] deals with Influenza A virus. Nature of the series: Antiviral activity against Influenza virus A/Puerto Rico/8/34 H1N1 infected in dog MDCK cells at 10 ug/mL incubated for 2 hrs post-infection followed by compound washout measured after 24 hrs by hemagglutininating unit assay. In kind it is functional, organism-based. Conditions: A/Puerto Rico/8/1934(H1N1). The procedure, abridged: as §2

Series [13] deals with Influenza A virus. Nature of the series: Antiviral activity against Influenza virus A/Puerto Rico/8/34 H1N1 infected in dog MDCK cells at 10 ug/mL incubated for 24 hrs post-infection followed by compound washout measured after 24 hrs by hemagglutininating unit assay relative to control. It is filed as functional, A/Puerto Rico/8/1934(H1N1). The procedure, abridged:
as §2

For series [14], the system named is Influenza A virus. Nature of the series: Antiviral activity against Influenza virus A/Puerto Rico/8/34 H1N1 infected in dog MDCK cells at 10 ug/mL incubated for 8 hrs post-infection followed by compound washout measured after 24 hrs by hemagglutininating unit assay relative to control. It is filed as functional, A/Puerto Rico/8/1934(H1N1). The procedure, abridged:
as §2

Series [15] deals with Influenza A virus. Briefly: Antiviral activity against Influenza virus A/Puerto Rico/8/34 H1N1 infected in dog MDCK cells assessed as reduction in nucleoprotein expression at 20 ug/mL after 24 hrs by immunoblotting analysis relative to control. Conditions: A/Puerto Rico/8/1934(H1N1). It is filed as functional, organism-based. The procedure, abridged:
as §1

For series [16], the system named is Influenza A virus. Briefly: Antiviral activity against Influenza virus A/Puerto Rico/8/34 H1N1 infected in dog MDCK cells assessed as reduction in neuraminidase expression at 20 ug/mL after 24 hrs by immunoblotting analysis relative to control. Also noted: scale not given: the % may be the effect or the level left. In kind it is functional, A/Puerto Rico/8/1934(H1N1). In short, it runs like this:
as §1

The test system of series [17] is Influenza A virus. Nature of the series: Antiviral activity against Influenza virus A/Puerto Rico/8/34 H1N1 infected in dog MDCK cells at 20 ug/mL incubated for 4 hrs post-infection followed by compound washout measured after 24 hrs by hemagglutininating unit assay. In kind it is functional, organism-based. As to conditions: A/Puerto Rico/8/1934(H1N1). In short, it runs like this: as §2

Series [18] deals with Influenza A virus. Nature of the series: Antiviral activity against Influenza virus A/Puerto Rico/8/34 H1N1 infected in dog MDCK cells at 20 ug/mL incubated for 8 hrs post-infection followed by compound washout measured after 24 hrs by hemagglutininating unit assay relative to control. In kind it is functional, A/Puerto Rico/8/1934(H1N1). The procedure, abridged: as §2
Series [19] has as its system Influenza A virus. Briefly: Antiviral activity against Influenza virus A/Puerto Rico/8/34 H1N1 infected in dog MDCK cells assessed as reduction in matrix protein 1 expression at 20 ug/mL after 24 hrs by immunoblotting analysis relative to control. It is filed as functional, A/Puerto Rico/8/1934(H1N1). Details: scale not given: the % may be the effect or the level left. In short, it runs like this: as §1

The subject of series [20] is MDCK. Nature of the series: Cytotoxicity against dog MDCK cells assessed as morphological alterations at 40 ug/mL incubated for 24 hrs followed by compound wash out measured after 24 hrs by microscopic analysis. In kind it is cell-based, Canis lupus familiaris. The procedure, abridged:
as §3

The test system of series [21] is Influenza A virus. Nature of the series: Antiviral activity against Influenza virus A/Puerto Rico/8/34 H1N1 infected in dog MDCK cells at 20 ug/mL incubated for 2 hrs post-infection followed by compound washout measured after 24 hrs by hemagglutininating unit assay. It is filed as functional, organism-based. Conditions: A/Puerto Rico/8/1934(H1N1). The procedure, abridged: as §2

Series [22] has as its system Influenza A virus. Briefly: Antiviral activity against Influenza virus A/Puerto Rico/8/34 H1N1 infected in dog MDCK cells at 20 ug/mL incubated for 6 hrs post-infection followed by compound washout measured after 24 hrs by hemagglutininating unit assay relative to control. In kind it is functional, A/Puerto Rico/8/1934(H1N1). In short, it runs like this:
as §2

In series [23] the test system is Influenza A virus. Nature of the series: Antiviral activity against Influenza virus A/Puerto Rico/8/34 H1N1 infected in dog MDCK cells assessed as reduction in hemagglutininin expression at 20 ug/mL after 24 hrs by immunoblotting analysis relative to control. It is filed as functional, A/Puerto Rico/8/1934(H1N1). Details: scale not given: the % may be the effect or the level left. In short, it runs like this:
as §1

`O=C(/C=C/c1ccc(O)cc1)c1ccc(O)cc1O` [ISOLIQUIRITIGENIN]: the outcome in series [1], in [2], in series [3], in series [5], in [9] and in series [12] was inactive. In addition, in series [4], the inhibition entry is “inactive”. Besides, the Activity is on record as 42% in series [6]; 30% in series [7]; “Toxic” in [8]; 75% in series [13]; 55% in series [14]. Besides, the inhibition entry in series [10] and in [11] was “Active” in each case.
As for `O=C1/C(=C/c2ccc(O)c(O)c2)COC/C1=C\c1ccc(O)c(O)c1`, in series [15], the result was Active. The outcome in series [3], in [17] and in [21] was inactive. Further, the Activity is listed as 56% in series [16]; 55% in series [18]; 62% in [19]; “Toxic” in series [20]; 30% in series [22]; 25% in series [23]. For the same molecule, in [4], the inhibition entry was “inactive”. Also, in series [11], the inhibition result is “Active”.
